Measured values as given in ChEMBL document CHEMBL1221177, “Secramine inhibits Cdc42-dependent functions in cells and Cdc42 activation in vitro” (Nat Chem Biol, 2006).
Active and inactive are the calls of the source. The rule behind the calls is not given here.

Columns and labels:
[1] = organism: Xenopus laevis; experiment: Inhibition of actin polymerization in N-WASP VCA-stimulated Xenopus laevis egg extract at 10 uM after 1.5 mins by fluorescence assay
Method in brief: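 Xenopus laevis egg extract added at 4 °C to vehicle or compound, followed by VCA polypeptide. Pyrene-actin polymerization then followed by fluorescence in a cuvette at 21 °C.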

[2] = system: BSC-1; experiment: Inhibition of VSVG-EGFP anterograde transport from endoplasmic reticulum to golgi complex of african green monkey BSC1 cells at 12.5 uM after 3 hrs by epifluorescence microscopy; format: functional, cell-based; settings: Chlorocebus aethiops
Method in brief: (§1)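 BS-C-1 monkey kidney cells expressing temperature-sensitive VSVG-EGFP, held at 40 °C to trap cargo in the ER, then shifted to 32 °C in 100 µg ml-1 cycloheximide. Compound or vehicle (1% DMSO) present during transport. Cells fixed 3 h after release and imaged by wide-field fluorescence. Surface versus perinuclear (beta-COP-costained Golgi) cargo scored. IC50 from dose-response curves, s.e.m. (n = 4).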

[3] = molecular target: T1, Cell division control protein 42 homolog (Homo sapiens, UniProt P60953); experiment: Effect on GEF interaction with PIP2-stimulated Cdc42 at 25 uM by liquid scintillation counting
Target sequence in this assay (P60953 whole entry, looked up): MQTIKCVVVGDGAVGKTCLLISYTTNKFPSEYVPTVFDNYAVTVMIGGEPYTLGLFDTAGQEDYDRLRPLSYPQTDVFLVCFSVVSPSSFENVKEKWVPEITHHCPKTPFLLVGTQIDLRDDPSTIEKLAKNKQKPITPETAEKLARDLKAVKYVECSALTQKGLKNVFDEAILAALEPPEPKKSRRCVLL

[4] = molecular target: T1, Cell division control protein 42 homolog; experiment: Inhibition of nucleotide exchange activity of PIP2-stimulated Cdc42 at 25 uM by liquid scintillation counting
Target sequence in this assay (P60953 whole entry, looked up): as above

[5] = molecular target: Cdc42 protein (Xenopus laevis) (UniProt Q9DDV6); experiment: Inhibition of PIP2 liposome-stimulated Cdc42 activation in Xenopus laevis egg extract assessed as inhibition of association of Cdc42(GTPgammaS) with GST-PBD at 50 uM by Western blot analysis
Method in brief: (§2)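 Xenopus egg extract (8 mg/ml) with 0.2 mM ATP and 10 µM latrunculin B at 4 °C, moved to 25 °C; compound or vehicle 5 min, then 20 µM GTPγS and 20 µM PIP2 liposomes (48:48:4) 10 min, then 2.5 µM GST-PBD 10 min. Lysis buffer plus glutathione-Sepharose, 45 min at 4 °C; bound Cdc42 by western blot.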

[6] = molecular target: T1, Cell division control protein 42 homolog; experiment: Effect on nucleotide binding activity of PIP2-stimulated Cdc42 at 25 uM by liquid scintillation counting
Target sequence in this assay (P60953 whole entry, looked up): as above

[7] = molecular target: Cdc42 protein (Xenopus laevis) (UniProt Q9DDV6); experiment: Inhibition of CDC42-mediated actin polymerization in PIP2-stimulated Xenopus laevis egg extract at 0.1 to 100 uM by fluorescence assay
[8] = system: Lipid bilayer; experiment: Binding affinity to phosphatidylinositol 4,5-bisphosphate liposome assessed as dynamin2-stimulated GTP hydrolysis at 250 uM by scintillation counting
Method in brief: (§3)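 Truncated His-tagged human dynamin 2 (proline-rich domain, aa 736–866, deleted), expressed in BL21, mixed with PIP2 liposomes (65:32:3 PC:PI:PIP2, 0.1-µm extruded) and compound in 1% DMSO vehicle. 20 µM [γ-32P]GTP added in Tris pH 7.5/150 mM NaCl/2.5 mM MgCl2/DTT, 25 °C. After 20 min, charcoal-quenched aliquot centrifuged and released 32P-phosphate scintillation counted; s.e.m., n = 3.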

[9] = molecular target: Cdc42 protein (Xenopus laevis) (UniProt Q9DDV6); experiment: Inhibition of PIP2 liposome-stimulated Cdc42 activation in Xenopus laevis egg extract assessed as inhibition of association of Cdc42(GTPgammaS) with GST-PBD at 1 to 25 uM by Western blot analysis; method in brief: as §2
[10] = system: BSC-1; experiment: Effect on perinuclear localization of trans-Golgi network in african green monkey BSC1 cells at 12.5 uM after 2.5 hrs by epifluorescence microscopy; format: functional, cell-based; settings: Chlorocebus aethiops
[11] = molecular target: T1, Cell division control protein 42 homolog; experiment: Effect on Cdc42-mediated cellular response in human U373MG cells assessed as reorientation of golgi complex 15 uM after 6 hrs by epifluorescence assay; format: cell-based; settings: U-373MG ATCC
Method in brief: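 Confluent U373MG human astrocytoma monolayer preincubated 1 h with 15 µM compound or vehicle, then scratched. At 0 and 6 h fixed, stained with Hoechst and anti-giantin; cells at wound edge with Golgi in the forward 120° sector facing scratch scored polarized. Epifluorescence; s.e.m., n = 3, >100 cells per condition.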
Target sequence in this assay (P60953 whole entry, looked up): as above

[12] = system: MDCK; experiment: Increase in p75-GFP transport from golgi complex of MDCK cells at 10 uM after 20 mins by fluorescence assay; format: functional, cell-based; settings: Canis lupus familiaris
Method in brief: (§4)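 Nonpolarized MDCK cells expressing NCAM-GFP or p75-GFP in 0.5% BSA; cargo held in Golgi at 20 °C for 30–60 min, then compound or vehicle for 20 min before shift to 32 °C. Perinuclear GFP normalized to total cell fluorescence, expressed as % of t = 0 Golgi signal; s.d., n = 2, 20 cells per condition.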

[13] = system: Lipid bilayer; experiment: Binding affinity to phosphatidylinositol 4,5-bisphosphate liposome at 50 uM by electron microscopy
Method in brief: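 PIP2 liposomes (100 µM) incubated with compound or 1% DMSO, with 1% Triton X-100 as comparator. Samples in reaction buffer adsorbed on glow-discharged carbon grids, negatively stained with 1.2% uranyl acetate and imaged by EM at 80 kV.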

[14] = molecular target: Cdc42 protein (Xenopus laevis) (UniProt Q9DDV6); experiment: Inhibition of GST-PBD binding to Cdc42 in Xenopus laevis egg extract assessed as Cdc42(GTPgammasS) activation at 50 uM treated before addition of GST-PBD by Western blot analysis
[15] = system: BSC-1; experiment: Inhibition of VSVG-EGFP anterograde transport from endoplasmic reticulum to plasma membrane of african green monkey BSC1 cells after 3 hrs by epifluorescence microscopy; format: functional, cell-based; settings: Chlorocebus aethiops, BSC-1, 3 h; method in brief: as §1
[16] = molecular target: Cdc42 protein (Xenopus laevis) (UniProt Q9DDV6); experiment: Effect on GST-PBD binding to recombinant nonprenylated Cdc42 in PIP2 liposome-stimulated Xenopus laevis egg extract at 50 uM by Western blot analysis
Method in brief: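 Xenopus egg extract treated 5 min with compound or vehicle, then 20 nM recombinant nonprenylated Cdc42 (GTPγS or GDP) 10 min, then GST-PBD 10 min. Pulled down on glutathione-Sepharose and Cdc42 detected by western blot; GST-PBD stained with Ponceau S as loading control.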

[17] = system: Lipid bilayer; experiment: Binding affinity to phosphatidylinositol 4,5-bisphosphate liposome assessed as dynamin2-stimulated GTP hydrolysis at 25 uM by scintillation counting; method in brief: as §3
[18] = molecular target: Cell division control protein 42 homolog (Rattus norvegicus) (UniProt Q8CFN2); experiment: Inhibition of Cdc42 binding to rat liver golgi membrane at 10 to 150 uM by Western blot analysis
Method in brief: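 Bovine brain cytosol incubated with compound or 1% DMSO, then 20 µM GTPγS and 0.2 mg/ml rat liver Golgi membranes added. Membrane-bound Cdc42 and β-COP analyzed by western blot.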

[19] = molecular target: T1, Cell division control protein 42 homolog; experiment: Inhibition of GEF-independent nucleotide exchange activity of prenylated Cdc42 after 3 mins in presence of 4 mM Mg2+ chelator EDTA
Method in brief: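 GDP/[35S]GTPγS exchange by 0.5 µM prenylated Cdc42-RhoGDI1 complex with 1 µM RhoGDI1 and 100 µM PIP2 liposomes, 4 mM EDTA replacing GEF, in Tris pH 7.5 reaction buffer at 25 °C. Started with 10 µM [35S]GTPγS; reactions sampled at 3 min, filtered on nitrocellulose and scintillation counted; s.e.m., n = 3.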
Target sequence in this assay (P60953 whole entry): as the sequence (P60953 whole entry, looked up) above

[20] = molecular target: Cdc42 protein (Xenopus laevis, UniProt Q9DDV6); experiment: Inhibition of CDC42-mediated actin polymerization in PIP2-stimulated Xenopus laevis egg extract after 6 mins by fluorescence assay
[21] = molecular target: Cdc42 protein (Xenopus laevis) (UniProt Q9DDV6); experiment: Inhibition of GST-PBD binding to Cdc42 in Xenopus laevis egg extract assessed as Cdc42(GTPgammasS) activation at 50 uM treated after addition of GST-PBD by Western blot analysis
[22] = molecular target: T1, Cell division control protein 42 homolog; experiment: Inhibition of GEF-independent nucleotide exchange activity of nonprenylated Cdc42 at 100 uM after 10 mins in presence of 4 mM EDTA
Target sequence in this assay (P60953 whole entry, looked up): as above

[23] = organism: Xenopus laevis; experiment: Inhibition of actin polymerization in N-WASP VCA-stimulated Xenopus laevis egg extract at 20 uM after 1.5 mins by fluorescence assay
[24] = system: BSC-1; experiment: Effect on transferrin translocation from golgi complex to endoplasmic reticulum of african green monkey BSC1 cells at 12.5 uM after 2.5 hrs by epifluorescence microscopy; format: functional, cell-based; settings: Chlorocebus aethiops
[25] = system: BSC-1; experiment: Effect on transferrin endocytosis in african green monkey BSC1 cells at 12.5 uM after 2.5 hrs by epifluorescence microscopy; format: functional, cell-based; settings: Chlorocebus aethiops
[26] = molecular target: T1, Cell division control protein 42 homolog; experiment: Inhibition of Cdc42 binding to PIP2 liposomes at 100 uM after 10 mins
Method in brief: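 Pure 0.5 µM prenylated Cdc42-RhoGDI1 complex, 1 µM RhoGDI1, 1 mM PIP2 liposomes, 100 µM compound or 2% DMSO in reaction buffer, 25 °C. After 10 min, spun 10 min at 200,000g; pellet dot-blotted with anti-Cdc42, quantified and normalized to vehicle; s.e.m., n = 4.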
Target sequence in this assay (P60953 whole entry, looked up): as above

[27] = molecular target: T1, Cell division control protein 42 homolog; experiment: Inhibition of GEF-independent nucleotide exchange activity of prenylated Cdc42 assessed as protein dissociation from […] complex at 100 uM after 3 mins in presence of 4 mM Mg2+ chelator EDTA
[28] = system: MDCK; experiment: Decrease in NCAM-GFP transport from golgi complex of MDCK cells at 10 uM after 20 mins by fluorescence assay; format: functional, cell-based; settings: Canis lupus familiaris; method in brief: as §4

Sequence of Cdc42 protein (Xenopus laevis) (Q9DDV6 as listed by the source): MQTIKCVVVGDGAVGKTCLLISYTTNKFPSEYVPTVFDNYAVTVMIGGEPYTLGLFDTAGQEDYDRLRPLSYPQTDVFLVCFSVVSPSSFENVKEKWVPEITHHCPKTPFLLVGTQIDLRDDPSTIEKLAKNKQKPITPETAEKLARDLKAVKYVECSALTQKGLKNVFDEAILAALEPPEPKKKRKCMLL
Sequence of Cdc42 protein (Q9DDV6 whole entry): as the sequence (Q9DDV6 as listed by the source) above
Sequence of Cell division control protein 42 homolog (Rattus norvegicus) (Q8CFN2 whole entry, looked up): as the sequence (P60953 whole entry, looked up) above

| Structure (SMILES) | inhibition [2] | Activity [3] | inhibition [4] | Activity [6] | Activity [7] | IC50 [15] | IC50 [19] | IC50 [20] | inhibition [27] | also measured |
| --- | --- | --- | --- | --- | --- | --- | --- | --- | --- | --- |
| C/C1=C/C(=O)O[C@@H]2C[C@@H](CC[C@H](C)/C=C\CC1)O[C@@](O)([C@@H]1CSC(=O)N1)C2 |  |  |  |  |  |  |  |  |  | inhibition [1]: Active |
| COc1ccc(CS[C@@H]2C/C(=N/OCc3ccccc3)C[C@H]3Oc4c(Br)c(OCC5CC5)cc5c4[C@]32C[C@@H](CO)N(C(C)=O)C5)cc1 | inactive | inactive | inactive | inactive | inactive |  |  |  |  | inhibition [5]: inactive |
| NC[C@@H]1O[C@H](O[C@H]2[C@@H](O)[C@H](O[C@@H]3[C@@H](O)[C@H](N)C[C@H](N)[C@H]3O[C@H]3O[C@H](CN)[C@@H](O)[C@H](O)[C@H]3N)O[C@@H]2CO)[C@H](N)[C@@H](O)[C@@H]1O |  |  |  |  |  |  |  |  |  | Activity [8]: Active |
| COc1ccc(CS[C@@H]2C/C(=N/OCc3ccccc3)C[C@H]3Oc4c(Br)c(OCC5CC5)cc5c4[C@]32C[C@@H](CO)NC5)cc1 [SECRAMINE A] | inactive | inactive | Active | inactive | Active | 12 µM | 9 µM | 1 µM | inactive | inhibition [9]: Active; Activity [10]: inactive; Activity [11]: 45%; inhibition [12]: Active; Activity [13]: inactive; inhibition [14]: Active; Activity [16]: inactive; Activity [17]: inactive; inhibition [18]: Active; inhibition [21]: inactive; inhibition [22]: inactive; inhibition [23]: inactive; Activity [24]: inactive; Activity [25]: inactive; inhibition [26]: Active; inhibition [28]: Active |
| CO/N=C1\C[C@H]2Oc3c(Br)c(OCC4CC4)cc4c3[C@@]2(C[C@@H](CO)NC4)[C@H](SCc2ccc(OC)cc2)C1 [SECRAMINE B] | inactive | inactive | Active | inactive | Active | 12 µM | 7 µM | 3 µM | inactive |  |
